Source: PubChem
TAAR1 antagonist: antagonists of human TAAR1. Q96RJ0. CHO RD-HGA16 TAAR1, Fluo-8 calcium fluorescence, antagonist. inhibition, % at 3 µM. 1.5% of 360,000 active;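 active means inhibition above a per-plate cutoff, the mean inhibition of test compounds on that plate plus 3 SD, cut at about 49% in these data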;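 further: 0% = DMSO plus EC80 beta-PEA response and 100% = DMSO alone without agonist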
Target sequence (Q96RJ0 whole entry, looked up): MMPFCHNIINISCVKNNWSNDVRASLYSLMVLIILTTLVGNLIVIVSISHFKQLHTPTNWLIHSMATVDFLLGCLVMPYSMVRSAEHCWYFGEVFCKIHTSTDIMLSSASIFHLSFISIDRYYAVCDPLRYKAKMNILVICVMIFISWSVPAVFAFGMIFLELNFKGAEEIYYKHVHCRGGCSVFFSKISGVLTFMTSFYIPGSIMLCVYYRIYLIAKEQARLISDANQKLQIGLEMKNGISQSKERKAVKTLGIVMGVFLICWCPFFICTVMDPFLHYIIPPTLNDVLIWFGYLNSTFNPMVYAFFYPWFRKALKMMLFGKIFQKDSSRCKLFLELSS
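System: RD-HGA16 CHO cells with stable hTAAR1 and Gα16 | Probe or stimulus: EC80 β-phenethylamine stimulus | Dosing: 3 µM, single point | Times: Dye loading 75 min at 37 °C, then 30 min room temperature | Measured by: Fluo-8 calcium-sensitive fluorescence | Read-out basis: % inhibition of agonist calcium response | Replicates: n of 1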
GPR7 antag: blocks human GPR7 receptor signaling | GPR7-expressing cells, fluorescence antagonist assay | inhibition, % at 4.4 µM | 1.1% of 290,000 active; in the data active means inhibition above about 16%, passing the limit was not always enough;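 further: cells stimulated with the agonist NPW; 0% = agonist with vehicle and 100% = vehicle without agonist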
Target sequence (P48145 whole entry, looked up): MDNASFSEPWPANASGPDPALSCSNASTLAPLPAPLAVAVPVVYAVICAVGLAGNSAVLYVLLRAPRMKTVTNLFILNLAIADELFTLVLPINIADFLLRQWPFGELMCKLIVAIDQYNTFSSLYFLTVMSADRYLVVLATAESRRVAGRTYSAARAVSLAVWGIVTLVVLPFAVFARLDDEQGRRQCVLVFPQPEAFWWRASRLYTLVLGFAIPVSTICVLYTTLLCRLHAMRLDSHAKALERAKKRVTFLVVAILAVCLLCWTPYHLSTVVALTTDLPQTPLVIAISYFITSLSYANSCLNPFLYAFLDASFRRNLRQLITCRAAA
TAAR1 agonist: agonists of human TAAR1. Q96RJ0. CHO RD-HGA16 TAAR1, Fluo-8 calcium fluorescence; vehicle wells 0%, saturating PEA agonist 100%. activation, % at 3 µM. 0.99% of 360,000 active. AID 624467;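 active means activation above the mean activation of all test compounds in the run plus 3 SD, cut at about 38% in these data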
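test system = CHO RD-HGA16 cells carrying human TAAR1 plus Gα16 | schedule = 17-24 h seeding, 75 min 37 °C dye, 30 min RT | compound dosing = 3 µM single concentration | control set = DMSO and PEA EC100 | replicates = n 1 | signal = Fluo-8 fluorescence, 5 s baseline then 140 s kinetic read | measure = percent activation vs PEA EC100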
CHO parental Ca: signal in parental CHO cells, OX1R antagonist counter-screen | AID 463079 | inhibition, % at 5.6 µM | parental CHO-K1, ATP-induced calcium, Fluo-8 fluorescence | 0.63% of 330,000 active;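 active means inhibition above that plate's mean sample inhibition plus 3 SD, cut at about 26% in these data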;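 further: 0% = ATP-challenged DMSO wells and 100% = DMSO wells without ATP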
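test system = CHO parental line | reagent = ATP stimulus | measured by = intracellular calcium via Fluo-8 no-wash fluorescent dye | control set = ATP and no-ATP DMSO wells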
OX1R antag-1: OX1R (human) antagonism; O43613; OX1R-expressing cells, FRET antagonist read-out; inhibition, % at 6.6 µM; 1.8% of 330,000 active; AID 485270; in the data active means inhibition mostly above about 38%, no sharp cut-off; inactive means mostly below about 40%;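 further: 0% = agonist challenge alone and 100% = reference antagonist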
OX1R antag-2: antagonists of human orexin 1 receptor | O43613 | CHO/OX1R cells, Fluo-8 calcium fluorescence, orexin A | inhibition, % at 5 µM | 0.43% of 330,000 active | AID 434989;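 active means inhibition above its plate's threshold, mean inhibition of all tested compounds on the plate plus 3 SD, cut at about 37% in these data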;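 further: 0% = orexin A challenge wells and 100% = SB-334867-A antagonist wells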
GPR7 antag cf: confirmation of human GPR7 antagonists; shares compounds with GPR7 antag; GPR7-expressing cells, calcium fluorescence antagonist mode; inhibition, % at 4.4 µM; 52% of 2,400 active; in the data active means inhibition above about 24%;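 further: stimulated with the GPR7 agonist NPW; 0% = agonist plus vehicle and 100% = vehicle alone without agonist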
MCHR1 antagonist: MCHR1 (human) antagonism in GPR7 counter-screen | shares compounds with GPR7 antag | MCHR1-expressing cells, fluorescence antagonist assay | inhibition, % at 4.4 µM | 62% of 2,400 active | AID 2148; in the data active means inhibition above about 22%;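 further: 0% = vehicle with agonist and 100% = vehicle without agonist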
Starred values were filed as active, the others as inactive; nt = no result given. Compounds with a hit are over-represented: about 4.5% of the library has one in this group of screens.

SMILES	TAAR1 antagonist	GPR7 antag	TAAR1 agonist	CHO parental Ca	OX1R antag-1	OX1R antag-2	GPR7 antag cf	MCHR1 antagonist
CCCC[n+]1ccn(C2=C([O-])c3ccccc3C(=O)/C2=N\S(=O)(=O)c2ccc(Br)cc2)c1	-15.2	-8.7	1.6	-15.4	20.4	-21.3	nt	nt
CN(C)CCNc1nc2sc3c(c2c(=O)n1Cc1ccccc1)CCCCC3	15.5	40.2*	25.4	nt	nt	nt	35.4*	58.0*
FC(F)(F)c1cccc(Cn2c3[n+](c4ccc(C(F)(F)F)cc42)CCCCC3)c1	-23.5	24.4*	1.1	-30.9	16.8	-12.7	23.8*	18.0
O=C(Cc1n[nH]c(=O)c2ccccc12)N1CCN(c2ccc(F)cc2)CC1	-12.0	21.7*	9.2	-0.1	-0.9	-9.1	-7.3	4.0
O=C1CCCN2N=C(SCC(=O)N3N=C(c4ccc(Br)cc4)CC3c3ccc(F)cc3)SC2=N1 (configuration not stated)	4.8	22.2*	0.1	-24.5	15.8	-35.7	-10.9	-2.4
CNC(=O)c1[nH]cnc1C(=O)N[C@@H](C)C(=O)OCc1ccccc1	46.0	nt	20.4	-1.2	30.4	-16.0	nt	nt
CCC(=O)N1CCN(c2ccccc2NC(=O)Cc2ccccc2)CC1	13.2	22.3*	-1.1	-14.8	19.3	-32.1	15.3	22.0*
COc1ccc(NC(=O)c2ccc(NC(=O)CN(C)CC(=O)Nc3c(C)cccc3C)cc2)cc1	-12.8	-3.5	2.1	-25.5	15.9	-17.1	nt	nt
COc1cccc(CNC(=O)[C@H]2CCCN2C(=O)[C@H]2CCCN2C(=O)c2cccc(OC)c2)c1	4.8	nt	1.4	nt	nt	nt	nt	nt
Cc1cc(C(C)(C)C)cc(C)c1Cn1c2[n+](c3ccc(C(F)(F)F)cc31)CCCCC2	-27.1	32.7*	2.6	-6.0	20.1	-22.8	29.5*	31.8*
COc1ccc2c(c1OC)C(=O)N(c1ccc(C)cc1)C2	-14.7	23.4*	0.2	-9.5	14.2	-10.2	9.0	2.0
Cc1ccc2nc3c(cc(C(=O)NC4CCCC4)c(=N)n3C3CCCCC3)c(=O)n2c1	-20.1	0.8	0.3	-8.9	21.4	-0.4	nt	nt
CC(C)C[C@H](NC(=O)c1nc[nH]c1C(=O)NCC(=O)OC(C)(C)C)C(=O)OCc1ccccc1	2.4	nt	-2.2	-8.6	6.9	-36.4	nt	nt
COc1ccc(OC)c2sc(N3CCc4ccccc4C3)nc12	-10.6	-16.5	-2.8	-30.4	31.4	-23.4	nt	nt
C#CCNC(=O)C[C@H]1C[C@@]2(C(=O)OC)C(=C[C@H](C(C)(C)C)O[C@@H]2C)N(CCCCCCCC)C1=O	-75.6	nt	-1.9	nt	nt	nt	nt	nt
CC(C)Nc1ncnc2c1cnn2Cc1ccc(Cl)cc1	6.8	4.5	5.3	-8.7	7.4	-24.3	nt	nt
CCc1nc2ccc(C(=O)NCCN3CCNC3=O)cn2c1N(CC)CCOC	-13.1	nt	3.3	nt	nt	nt	nt	nt
O=C(N[C@@H](Cc1cccnc1)C(=O)N1CCC[C@H]1C(=O)NC1CCCC1)c1cccs1	-16.4	nt	0.6	nt	nt	nt	nt	nt
O=C(O)CCCC(=O)Nc1nc(-c2ccc(F)cc2)cs1	3.8	-6.7	10.6	-11.4	34.8	2.4	nt	nt
Cc1cccc(C(=O)Nc2ccc(C(=O)/C=C/c3ccncc3)cc2)c1	60.2*	46.5*	18.3	1.8	17.0	4.9	73.5*	103.8*
COc1ccc(CNC(=O)C2CCCN(S(=O)(=O)c3cnc[nH]3)C2)cc1 (configuration not stated)	2.3	28.5*	0.5	-0.4	14.6	-11.2	-11.9	-8.4
CCOc1cccc(-c2c(C(=O)N/N=C/c3cccnc3)nnn2-c2nonc2N)c1	-3.8	5.4	13.8	-8.3	10.3	-8.5	nt	nt
CN1CCCCC(NC(=O)C23CC4CC(CC(C4)C2)C3)C1=O (configuration not stated)	-19.5	nt	1.7	nt	nt	nt	nt	nt
COc1ccccc1CNCC(O)(c1ccc(F)cc1)c1ccc(F)cc1	8.1	39.8*	3.5	-27.0	6.1	-44.0	41.0*	35.7*
O=C(N=Nc1c(O)[nH]c2ccccc12)c1cc(-c2cccs2)[nH]n1	32.2	29.3*	6.2	-2.6	66.0*	8.9	-5.9	29.2*
SMILES	TAAR1 antagonist	GPR7 antag	TAAR1 agonist	CHO parental Ca	OX1R antag-1	OX1R antag-2	GPR7 antag cf	MCHR1 antagonist
COc1cccc(C(=O)Nc2ccc(C(=O)c3ccncc3)cc2)c1	12.9	23.0*	12.2	7.6	19.6	13.2	23.4	47.1*
NC(=O)c1ncn([C@@H]2O[C@H](C(=O)N[C@H](Cc3c[nH]c4ccccc34)C(=O)N3CCN(CC(=O)N4CCCC4)CC3)[C@@H](O)[C@H]2O)n1	0.4	nt	-0.1	nt	nt	nt	nt	nt
CC1CC1C(=O)OCC(=O)Nc1cc(S(=O)(=O)N2CCCCC2)ccc1Cl (configuration not stated)	-6.6	nt	3.9	-10.2	1.1	-14.1	nt	nt
Cc1ccc(-c2ccc(CN3C(CC(C)C)C(=O)N(Cc4cn(CC5CCCCC5)nn4)CCS3(=O)=O)cc2)cc1 (configuration not stated)	-17.4	nt	0.1	nt	nt	nt	nt	nt
CC(C)OC(=O)CN1CCN(S(=O)(=O)c2cc(Cl)ccc2Cl)CC1	3.2	27.1*	6.4	-11.3	17.6	-6.5	5.4	-3.6
O=C(Nc1ccc(Cl)c(C(F)(F)F)c1)NC1CC2CCCC(C1)N2Cc1ccccc1 (configuration not stated)	-5.6	27.0*	31.6	37.4*	3.4	12.3	44.6*	87.3*
Nc1ccc(Nc2ccc([N+](=O)[O-])cc2[N+](=O)[O-])cc1	16.4	-1.6	0.3	0.4	36.2	-15.0	nt	nt
CC(C)(C)OC(=O)[C@H](Cc1ccccc1)NC(=O)c1nc[nH]c1C(=O)NCCCCCN	4.7	nt	12.0	-2.8	29.4	1.8	nt	nt
COCCNC(=O)c1cc2c(c(-c3cccc(C#CC(C)(C)O)c3)n1)[C@@H](CCO)N(S(=O)C(C)(C)C)C2 (some centres not stated)	-16.1	nt	1.1	nt	nt	nt	nt	nt
Clc1ccc(CN=C(Nc2ccccc2)NC2CCCCC2)cc1	6.6	40.1*	14.1	-16.4	15.3	-24.2	56.5*	44.5*
CS(=O)(=O)c1sc(C#N)c2c1C(=O)CC(c1ccccc1)C2 (configuration not stated)	72.6*	75.0*	3.8	53.3*	46.1*	92.3*	96.9*	93.8*
CC[n+]1c(/C=C/N(C)c2ccccc2)n(-c2ccccc2)c2ccc(-c3nc4ccccc4s3)cc21	nt	84.5*	nt	68.6*	41.6*	79.4*	94.6*	88.5*
COC(=O)C1=C(C)N(C)C(=NCc2ccccc2)NC1c1ccccc1 (configuration not stated)	-2.7	nt	0.0	nt	nt	nt	nt	nt
N#Cc1c(N)[nH]c(C(=O)c2ccccc2)c1-c1ccccc1Br	12.3	nt	19.7	nt	nt	nt	nt	nt
COc1ccc(C(=O)NCC(=O)OCc2ccc([N+](=O)[O-])cc2)cc1	8.2	-3.5	6.2	-6.7	18.9	-18.6	nt	nt
COc1cc2c3c(c1)C(C)=CC(C)(C)N3C(=O)C2=O	-14.5	27.5*	-1.5	-12.8	3.1	-9.2	18.9	22.9*
O=[N+]([O-])c1ccc(OCCOCCOc2ccc([N+](=O)[O-])cc2)cc1	-0.3	7.3	-0.1	-8.4	3.5	-0.7	nt	nt
